This is a sample that favours compounds with a hit; in the whole collection about 1.5% have one here.
C-LANA FP: KSHV C-LANA DNA binding inhibition; MBP-C-LANA/FAM-LBS DNA binding, fluorescence polarization; inhibition, % at 9 µM; actives 0.078% (n = 340,000); AID 504423;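 active = highest replicate inhibition at or above 60% at 9 µM, even if other replicates fall short; inactive = all replicates below 60% inhibition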;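 also: 0% = neutral control wells and 100% = 4 µM acridine orange control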
CaV13 ICDI inh: Primary screen for inhibitors of IQ motif and Ca2+-dependent inactivation inhibitor domain binding in CACNA1D, Förster resonance energy transfer in living cells, …; inhibition, % at 12.3 µM; actives 0.098% (n = 340,000); HEK cells, CFP/YFP FRET ICDI-IQ, plate reader, 10 min; percent FRET-ratio fall versus neutral wells;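 active = mean replicate inhibition of at least 30% and at least 1% of replicates passing that level; inconclusive = only one of the two criteria is met; inactive = neither criterion is met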;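 also: 0% = median of the neutral control wells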
Keap1 Nrf2 FP: Keap1-Nrf2 (human) interaction inhibition. Q14145. Keap1 Kelch-Nrf2 peptide fluorescence polarization, 1536-well. inhibition, % at 9.4 µM. AID 504523. actives 0.15% (n = 340,000); in the data active = inhibition above about 12%; inconclusive = no clear call, values can overlap the other calls; inactive = below about 7.3%;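 also: human Keap1 Kelch domain with fluorescein labeled Nrf2 9mer peptide probe; 0% = neutral control wells and 100% = peptide positive control; higher means more block of Keap1 binding to Nrf2 peptide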
Target sequence (Q14145 whole entry, looked up, the tested form may be a part): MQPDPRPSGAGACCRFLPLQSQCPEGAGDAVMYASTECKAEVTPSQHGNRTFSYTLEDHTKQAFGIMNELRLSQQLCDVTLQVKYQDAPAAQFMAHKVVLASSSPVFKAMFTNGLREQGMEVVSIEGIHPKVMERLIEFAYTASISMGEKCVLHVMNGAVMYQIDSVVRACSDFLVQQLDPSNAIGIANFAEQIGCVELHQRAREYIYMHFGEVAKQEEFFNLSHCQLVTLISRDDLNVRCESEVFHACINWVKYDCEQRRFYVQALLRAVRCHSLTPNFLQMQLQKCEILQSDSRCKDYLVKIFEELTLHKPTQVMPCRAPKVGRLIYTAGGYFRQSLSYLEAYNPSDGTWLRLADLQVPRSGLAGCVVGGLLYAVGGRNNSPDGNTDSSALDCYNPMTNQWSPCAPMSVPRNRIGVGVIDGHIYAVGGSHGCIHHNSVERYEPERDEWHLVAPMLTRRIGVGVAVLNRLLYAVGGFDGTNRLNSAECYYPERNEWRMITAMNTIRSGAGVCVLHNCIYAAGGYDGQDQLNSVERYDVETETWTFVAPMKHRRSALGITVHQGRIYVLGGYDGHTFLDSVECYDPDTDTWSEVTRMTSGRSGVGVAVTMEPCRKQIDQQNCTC
LANA-H2A inh: blocks KSHV LANA binding to histone H2A/H2B; Q9QR71; cell-free LANA-H2A/H2B peptide, fluorescence polarization; inhibition, % (test concentration not listed); actives 0.6% (n = 320,000); in the data active = inhibition mostly above about 10%, no sharp cut-off; inactive = mostly below about 6.7%
CAL PDZ FP-1: blocks peptide binding to human CAL PDZ domain. Q9HD26. purified CAL PDZ, TMR-peptide fluorescence polarization, 1 h. inhibition, % at 20 µM. actives 0.02% (n = 330,000);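 active = highest replicate inhibition of at least 40%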;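 also: plate controls were DMSO neutral control wells for no effect and unlabeled competitor peptide control wells for full effect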
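System: tagged CAL PDZ domain. Schedule: 1 h room-temperature incubation prior to read. Signal: fluorescence polarization (mP). Measure: percent inhibition from loss of millipolarization.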
CAL PDZ FP-2: inhibitors of human CAL PDZ peptide binding; AID 602252; purified CAL PDZ, TMR-peptide fluorescence polarization, 1 h; actives 0.92% (n = 300,000); Q9HD26; inhibition, % at 24.9 µM;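 active = mean inhibition of at least 30% with at least half of replicates also reaching 30%; inconclusive = no clear call, values can overlap the other calls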;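 also: 0% = DMSO neutral control and 100% = excess unlabeled competitor peptide PRC23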
Keap1 Kelch bind: binders of human Keap1 Kelch domain; Keap1 Kelch thermal shift, delta Tm; stronger effect = higher value; shares compounds with Keap1 Nrf2 FP; actives 8% (n = 400); max delta Tm, degrees C; AID 651823; in the data active = max delta Tm above about 0.48 degrees C
Sypro dye melt: shifts Sypro Orange melt without protein, a false positive; shares compounds with Keap1 Nrf2 FP; Sypro Orange dye-only thermal melt, no protein, delta Tm; top dose 26 µM; delta Tm, degrees C (no concentration beside the values); 140 tested, under 10 active;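 active = at highest dose tested, delta Tm positive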
* marks the source's active call; other numbers are inactive results; u = inconclusive; x = no result shown; + = active, no number.

SMILES	C-LANA FP	CaV13 ICDI inh	Keap1 Nrf2 FP	LANA-H2A inh	CAL PDZ FP-1	CAL PDZ FP-2	others
CN1/C(=C\C=Nc2ccccc2)C(C)(C)c2ccccc21	2	-9	2	-7	-1	1
Nc1ccc2c3c(cccc13)-c1ccccc1-2	27	-14	22*	x	1	0	Keap1 Kelch bind=0.37;Sypro dye melt=-23
CN(C)c1ccc(C=C2C(=O)NC(=O)NC2=O)cc1	0	-12	-4	x	0	-3
CC(C)OC1CCCC(O)C1CC(=O)O (stereo not given)	0	-13	-2	16	1	8
CN1C(=O)C(=Cc2cn(CC(=O)N3CCCC3)c3ccccc23)C(=O)N(C)C1=O	-2	-4	-32	12	0	-8
O=S(=O)(c1ccc(Cl)cc1)N1Cc2ccccc2-n2nncc2C1	x	-4	x	x	x	x
C=CC1CN2CCC1CC2C(OC(C)=O)c1ccnc2ccc(OC)cc12 (stereo not given)	1	-2	-1	3	-1	58*
CN1CCN(c2ccc([N+](=O)[O-])c3no[n+]([O-])c23)CC1	82*	-7	55*	38*	0	-8	Keap1 Kelch bind=-0.12;Sypro dye melt=-27
O=C1C(=O)c2ccccc2-c2ccccc21	4	-5	-9	-12	1	-3
O=C(Nc1c(F)cc(F)cc1F)c1cccn(Cc2ccccc2)c1=O	0	-4	-3	2	0	4
O=C(C(Cc1ccccc1)NS(=O)(=O)c1cccc2nsnc12)N1CCC2(CC1)OCCO2 (stereo not given)	0	-4	3	1	-1	-5
CCN1C(=O)NC(=O)/C(=C\c2cn(CC(=O)N3CCCCC3C)c3ccccc23)C1=O (stereo not given)	14	x	u	33*	2	-3
COc1ccc(/C=C2\C(=O)NC(=S)N(C)C2=O)cc1C	16	-7	47*	3	-2	-2
O=C(CCCc1ccc(N(CCCl)CCCl)cc1)NCc1ccccc1	x	-6	x	x	x	x
CN(C)c1ccc(C=C2C(=O)NC(=S)NC2=O)cc1	0	-7	-2	x	0	185*
O=C(C1CCCN(S(=O)(=O)c2cccc3nsnc23)C1)N1CCC2(CC1)OCCO2 (stereo not given)	x	-6	x	45*	x	x
Cc1ccc(-n2c(O)c(C=NC3CCCC3)c(=O)[nH]c2=O)c(C)c1	1	-7	4	6	0	49*
CN1CCC(C)(O)C2CCCCC21 (stereo not given)	0	4	-2	1	-1	-3
COc1ccc(CC2C(=O)N(c3ccccc3)C(=O)N(c3ccccc3)C2=O)c(OC)c1	2	-4	0	13*	-1	1
CC(Cc1ccccc1)NC(=O)Cc1ccc([N+](=O)[O-])cc1 (stereo not given)	1	-1	-1	3	1	30*
CN1CC2CN(Cc3ccccc3)S(=O)(=O)C2C1 (stereo not given)	x	-9	x	x	x	x
CN(C)N=O	-2	x	0	49*	-1	0
Cc1cc(C(=O)OCC(=O)Nc2cccc(F)c2)c(C)n1C1CC1	-1	-2	-4	+	-1	16
O=C1NC(=O)N(c2ccccc2)C(=O)/C1=C/C=C/c1ccco1	5	-4	-13	4	-3	-1
N=Cc1c(O)n(-c2ccc(C34CC5CC(CC(C5)C3)C4)cc2)c(=O)[nH]c1=O	-3	-5	-7	-2	-1	-2
SMILES	C-LANA FP	CaV13 ICDI inh	Keap1 Nrf2 FP	LANA-H2A inh	CAL PDZ FP-1	CAL PDZ FP-2	others
CC(C)c1oc(=O)cc2c1[C@@H](O)[C@H]1OC(=O)[C@@]3(C)C[C@@H](O)[C@@H](O)[C@@]2(C)C13 (stereo not given in full)	1	-5	2	9	0	0
Cc1ccc(C(O)(C(=O)OC(C)C)C(O)c2ccc(F)cc2)cc1 (stereo not given)	x	-4	x	x	x	x
Cc1cc(C=C2C(=O)NC(=O)NC2=O)c(C)n1-c1cccnc1	13	-3	12*	-1	-1	-3	Keap1 Kelch bind=-0.1
CC[C@H]1CN2CCC1C[C@@H]2[C@H](O)c1ccnc2ccc(OC)cc12 (stereo not given in full)	-1	-5	-7	x	-1	5
C[N+](C)(C)CCc1ccc(O)cc1	-2	x	-4	11*	1	2
COc1cc(NC(=O)CN2C3CCC2CC(O)(c2cccnc2)C3)cc(OC)c1 (stereo not given)	-2	-2	0	3	-2	5
CN1CC=C2C(C#N)=C(N)C(C#N)(C#N)C(c3ccncc3)C2C1 (stereo not given)	43	x	15*	2	1	x	Keap1 Kelch bind=-0.15;Sypro dye melt=-26
CCOP(=O)(OCC)C(O)c1ccc(N(C)C)cc1 (stereo not given)	-1	-2	-4	0	-1	30*
O=C1NC(=S)N(c2ccc(F)cc2)C(=O)/C1=C/c1ccco1	x	x	x	-1	x	x
Cn1cc(/C=C2\C(=O)NC(=O)N(c3ccccc3)C2=O)c2ccccc21	88*	-4	49*	-10	2	-2	Keap1 Kelch bind=-0.13
CN1C(=O)/C(=C/C=C/c2ccco2)C(=O)NC1=S	60*	-5	-26	-4	-4	-3
CN1/C(=C\C=C2C(=O)NC(=O)NC2=O)C(C)(C)c2ccccc21	28	-6	32*	-6	-1	x	Keap1 Kelch bind=-0.19;Sypro dye melt=-21
CCCCc1ccc(C(=O)O)nc1	67*	-5	66*	6	0	4	Keap1 Kelch bind=-0.03
C=CCn1c(O)c(C(CC)=Nc2ccc(C(=O)O)cc2)c(=O)[nH]c1=O	1	8	0	0	0	-4
N#CC12CNCC1CN=N2 (stereo not given)	0	-4	2	18*	-1	-5
CCCC(=O)OCC[N+](C)(C)C	1	-4	-1	20*	-1	-4
COc1cc(/C=C2\C(=O)NC(=O)N(c3ccccc3)C2=O)c([N+](=O)[O-])cc1OC	0	-14	u	-8	46*	0
Cn1cc(C(=O)OCC(=O)Nc2ccccc2)c2ccccc21	0	-2	6	90*	-2	-2
O=C(Cn1cc(C=C2C(=O)NC(=O)NC2=O)c2ccccc21)NCC1CCCO1 (stereo not given)	10	-3	12	18*	-1	-5
COC(=O)C1=C(c2ccc(OC(F)(F)F)cc2)C[C@@H]2CC[C@H]1N2C(=O)N1CCC(O)CC1	0	-5	-2	0	0	-1

Bioassay records as filed in PubChem.
